The term GI50 denotes the concentration giving 50% growth inhibition.

This note sets out measurements from ChEMBL document CHEMBL1142980, “Quinols as novel therapeutic agents. 7.1 Synthesis of antitumor 4-[1-(arylsulfonyl-1H-indol-2-yl)]-4-hydroxycyclohexa-2,5-dien-1-ones by Sonogashira reactions” (J Med Chem, 2007).

Assay [1] in a line: Growth inhibition of NCI60 cells. It counts as functional. The note with it: Homo sapiens; for CC50: read-out: LC50 (the source's name). Summed up: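 Run in the NCI in vitro 60 human cancer cell line panel. Potency is given as mean GI50 and mean LC50 (µM) across the panel. Individual lines with LC50 below 1 µM are reported separately.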
The next assay has as its system HCT-116. Kind of assay: Growth inhibition of human HCT116 cells after 72 hrs by MTT assay. The note with it: HCT-116, 72 h, read-out: LC50 (the source's name). In kind it is functional, cell-based. The gist of the method: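 Human cancer cells given 72 h continuous drug exposure, growth measured by MTT assay; part of a preliminary five-line screen (colon HCT-116, HT29; breast MCF-7, MDA 468; non-small cell lung A549).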

In another assay the test system is SK-MEL-5. Nature of the assay: Growth inhibition of human SKMEL5 cells after 72 hrs by MTT assay. It counts as functional. The note with it: SK-MEL-5, 72 h, read-out: LC50 (the source's name). Background: Formazan colour is commonly taken as a measure of viable cells.
The test system of another assay is ACHN. Nature of the assay: Growth inhibition of human ACHN cells after 72 hrs by MTT assay. It counts as functional. The note with it: read-out: LC50 (the source's name).
Assay [2] in a line: Growth inhibition of human LOXIMV1 cells after 72 hrs by MTT assay. In kind it is functional. The note with it: LOX IMV1, 72 h, read-out: LC50 (the source's name).
Another assay has as its system CAKI-1. Nature of the assay: Growth inhibition of human CAKI1 cells after 72 hrs by MTT assay. The note with it: CAKI-1, 72 h, read-out: LC50 (the source's name). In kind it is functional.
A further assay deals with BT-549. Kind of assay: Growth inhibition of human BT549 cells after 72 hrs by MTT assay. In kind it is functional. The note with it: BT-549, 72 h, read-out: LC50 (the source's name).
A further assay concerns A498. Nature of the assay: Growth inhibition of human A498 cells after 72 hrs by MTT assay. It counts as functional. The note with it: A498, 72 h, read-out: LC50 (the source's name).

A value given as a limit tells only on which side of the number the result lay.

As to `O=C1C=CC(O)(c2cc3ccccc3n2S(=O)(=O)c2ccc(CCC(=O)O)cc2)C=C1`, in assay [1], the GI50 was 2340 nM and the CC50 was 23400 nM.
`COC(=O)CCc1ccc(S(=O)(=O)n2c(C3(O)C=CC(=O)C=C3)cc3ccccc32)cc1` gave a GI50 in assay [1] of 680 nM. Also, the CC50 in assay [1] turned out to be 22900 nM; in the assay with HCT-116, 20 nM; in the assay on SK-MEL-5 it was 600 nM.
With `Cc1ccc(S(=O)(=O)n2c(C3(O)C=CC(=O)C=C3)cc3ccccc32)cc1`, in assay [1], the GI50 is 110 nM. Also, the CC50 in assay [1] was 7240 nM; in the assay on HCT-116, less than 10 nM; with ACHN, 40 nM; in assay [2] it was less than 10 nM.
Regarding `O=C1C=CC(O)(c2cc3cnccc3n2S(=O)(=O)c2ccccc2)C=C1`, the GI50 in assay [1] amounted to 340 nM. Also, the CC50 in assay [1] turned out to be 13800 nM; with HCT-116, 930 nM; in the assay with CAKI-1 it was 470 nM.
For the compound `O=C1C=CC(O)(c2cc3ccc(F)cc3n2S(=O)(=O)c2ccccc2)C=C1`, in assay [1], the 50% growth inhibitory concentration (GI50) was 16 nM and the CC50 turned out to be 2240 nM.
In turn, `COC(=O)CCc1ccc(S(=O)(=O)n2c(C3(O)C=CC(=O)C=C3)cc3ccc(F)cc32)cc1` had a 50% growth inhibitory concentration (GI50) in assay [1] of 500 nM. For the same compound, the CC50 worked out at 10500 nM in assay [1], 720 nM in the assay with HCT-116, 810 nM in assay [2] and 740 nM in the assay with BT-549.
`CCOC(=O)Nc1ccc(S(=O)(=O)n2c(C3(O)C=CC(=O)C=C3)cc3ccccc32)cc1` displayed a GI50 in assay [1] of 190 nM. The CC50 in assay [1] turned out to be 7580 nM; in the assay with HCT-116 it was 295 nM; with ACHN, 600 nM.
Compound `CN(C)c1cccc2c(S(=O)(=O)n3c(C4(O)C=CC(=O)C=C4)cc4ccccc43)cccc12` showed a GI50 in assay [1] of 190 nM. For the same compound, the CC50 in assay [1] turned out to be 13200 nM; in the assay on ACHN it was 410 nM; with A498, 60 nM.
For `O=C1C=CC(O)(c2nc3ccccc3s2)C=C1`, in assay [1], the GI50 came to 230 nM and the CC50 came to 3390 nM.
For the compound `O=C1C=CC(O)(c2cc3ccc(F)cc3n2S(=O)(=O)c2ccc(CCC(=O)O)cc2)C=C1`, in assay [1], growth was halved (GI50) at 2500 nM and the CC50 was 29500 nM.
`O=C1C=CC(O)(c2cc3ccccc3n2S(=O)(=O)c2ccccc2)C=C1` displayed a GI50 in assay [1] of 39 nM. For the same compound, the results for the CC50 (in assay [1]; in the assay on HCT-116; in the assay with CAKI-1) were 2950 nM, 30 nM and 50 nM, respectively.
For the compound `O=C1C=CC(O)(c2cc3ccccc3n2S(=O)(=O)c2cccnc2)C=C1`, in assay [1], the GI50 is 410 nM and the CC50 came out at 14100 nM. For the same compound, the CC50 in the assay with HCT-116 amounted to 290 nM.
In assay [1], `Cc1ccc(S(=O)(=O)n2c(C3(O)C=CC(=O)C=C3)cc3ccncc32)cc1` yielded a GI50 of 170 nM. Also, the CC50 in assay [1] was 5750 nM; in the assay on HCT-116, less than 10 nM; with ACHN, 50 nM; in assay [2], 60 nM.
